In ChEMBL document CHEMBL3259701, “Siderophore receptor-mediated uptake of lactivicin analogues in gram-negative bacteria” (J Med Chem, 2014):
Values after ≈ are worked out from the molar mass of the structure shown.

What was measured:
[1] = tested on: Pseudomonas aeruginosa; test: Antibacterial activity against Pseudomonas aeruginosa PAO1 harboring siderophore receptor piuA and pfeA double mutant in Mueller-Hinton broth medium by CLSI broth microdilution method; type: functional
Procedure, shortened: (§1)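 MIC by CLSI broth microdilution in standard Mueller Hinton broth. Tested against wild-type P. aeruginosa PAO1 and an isogenic panel lacking one or more siderophore receptors.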

[2] = tested on: Pseudomonas aeruginosa; test: Ratio of MIC for Pseudomonas aeruginosa PAO1 harboring siderophore receptor fpvA mutant to MIC for wild type Pseudomonas aeruginosa PAO1 in Mueller-Hinton broth medium by CLSI broth microdilution method; type: functional
Procedure, shortened: (§2)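 Receptor-deficient PAO1 strain MIC divided by parent PAO1 MIC. Both MICs were obtained by CLSI broth microdilution in standard Mueller Hinton broth. A shift greater than 4× was taken to indicate that the deleted receptor(s) take part in drug uptake.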

[3] = tested on: Pseudomonas aeruginosa; test: Ratio of MIC for Pseudomonas aeruginosa PAO1 harboring siderophore receptor fptA mutant to MIC for wild type Pseudomonas aeruginosa PAO1 in Mueller-Hinton broth medium by CLSI broth microdilution method; type: functional; procedure, shortened: as §2
[4] = tested on: Pseudomonas aeruginosa; test: Ratio of MIC for Pseudomonas aeruginosa PAO1 harboring siderophore receptor pfeA mutant to MIC for wild type Pseudomonas aeruginosa PAO1 in Mueller-Hinton broth medium by CLSI broth microdilution method; type: functional; procedure, shortened: as §2
[5] = tested on: Pseudomonas aeruginosa; test: Ratio of MIC for Pseudomonas aeruginosa PAO1 harboring siderophore receptor piuA and fpvA double mutant to MIC for wild type Pseudomonas aeruginosa PAO1 in Mueller-Hinton broth medium by CLSI broth microdilution method; type: functional
Procedure, shortened: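 Broth microdilution MIC per CLSI in standard Mueller-Hinton broth, run against wild-type P. aeruginosa PAO1 and isogenic PAO1 strains lacking one or more siderophore receptors. Value is the mutant-strain MIC divided by the PAO1 MIC.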

[6] = tested on: Pseudomonas aeruginosa; test: Antibacterial activity against Pseudomonas aeruginosa PAO1 harboring siderophore receptor piuA and fpvA double mutant in medium containing low-Fe by CLSI broth microdilution method; type: functional
Procedure, shortened: (§3)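 MIC by CLSI broth microdilution in a modified Mueller Hinton broth depleted of iron to mimic the low-iron in vivo environment. Tested against PAO1 and isogenic strains lacking one or more siderophore receptors.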

[7] = tested on: Pseudomonas aeruginosa; test: Antibacterial activity against Pseudomonas aeruginosa PAO1 harboring siderophore receptor piuA, pfeA and pirA mutant in medium containing low-Fe by CLSI broth microdilution method; type: functional; procedure, shortened: as §3
[8] = tested on: Pseudomonas aeruginosa; test: Ratio of MIC for Pseudomonas aeruginosa PAO1 harboring siderophore receptor pirA mutant to MIC for wild type Pseudomonas aeruginosa PAO1 in medium containing low-Fe by CLSI broth microdilution method; type: functional
Procedure, shortened: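 Ratio of strain MIC to PAO1 MIC. Both MICs were obtained by CLSI broth microdilution in iron-depleted modified Mueller Hinton broth. A shift greater than 4× versus the parent was read as the deleted receptor(s) taking part in uptake.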

[9] = tested on: Pseudomonas aeruginosa; test: Ratio of MIC for Pseudomonas aeruginosa PAO1 harboring siderophore receptor piuA and pirA double mutant to MIC for wild type Pseudomonas aeruginosa PAO1 in medium containing low-Fe by CLSI broth microdilution method; type: functional
Procedure, shortened: (§4)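 CLSI broth microdilution MICs in a modified Mueller-Hinton broth depleted of iron to mimic low in vivo iron. Tested against wild-type PAO1 and isogenic siderophore receptor knockout strains. Reported as the knockout-strain MIC divided by the PAO1 MIC in the same iron-depleted medium.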

[10] = tested on: Pseudomonas aeruginosa; test: Ratio of MIC for Pseudomonas aeruginosa PAO1 harboring siderophore receptor piuA and pfeA double mutant to MIC for wild type Pseudomonas aeruginosa PAO1 in medium containing low-Fe by CLSI broth microdilution method; type: functional; procedure, shortened: as §4
[11] = tested on: Pseudomonas aeruginosa; test: Ratio of MIC for Pseudomonas aeruginosa PAO1 harboring siderophore receptor piuA, pfeA and pirA mutant to MIC for wild type Pseudomonas aeruginosa PAO1 in medium containing low-Fe by CLSI broth microdilution method; type: functional; procedure, shortened: as §4
[12] = tested on: Pseudomonas aeruginosa; test: Ratio of MIC for Pseudomonas aeruginosa PAO1 harboring siderophore receptor piuA mutant in MHB medium to MIC for Pseudomonas aeruginosa PAO1 harboring siderophore receptor piuA mutant in medium containing low-Fe by CLSI broth microdilution method; type: functional
[13] = tested on: Pseudomonas aeruginosa; test: Ratio of MIC for Pseudomonas aeruginosa PAO1 harboring siderophore receptor fpvA mutant in MHB medium to MIC for Pseudomonas aeruginosa PAO1 harboring siderophore receptor fpvA mutant in medium containing low-Fe by CLSI broth microdilution method; type: functional
[14] = tested on: Pseudomonas aeruginosa; test: Ratio of MIC for Pseudomonas aeruginosa PAO1 harboring siderophore receptor piuA and pirA double mutant in MHB medium to MIC for Pseudomonas aeruginosa PAO1 harboring siderophore receptor piuA and pirA double mutant in medium containing low-Fe by CLSI broth microdilution method; type: functional
[15] = tested on: Pseudomonas aeruginosa; test: Antibacterial activity against Pseudomonas aeruginosa PAO1 harboring siderophore receptor fpvA mutant in medium containing aztreonam and low-Fe by CLSI broth microdilution method; type: functional
[16] = tested on: Pseudomonas aeruginosa; test: Antibacterial activity against Pseudomonas aeruginosa PAO1 harboring siderophore receptor pfeA mutant in medium containing aztreonam and low-Fe by CLSI broth microdilution method; type: functional
[17] = tested on: Pseudomonas aeruginosa; test: Antibacterial activity against Pseudomonas aeruginosa PAO1 harboring siderophore receptor piuA and fptA double mutant in medium containing aztreonam and low-Fe by CLSI broth microdilution method; type: functional
[18] = tested on: Pseudomonas aeruginosa; test: Antibacterial activity against Pseudomonas aeruginosa PAO1 harboring siderophore receptor piuA and pfeA double mutant in medium containing aztreonam and low-Fe by CLSI broth microdilution method; type: functional
[19] = tested on: Pseudomonas aeruginosa; test: Ratio of MIC for Pseudomonas aeruginosa PAO1 harboring siderophore receptor piuA mutant to MIC for wild type Pseudomonas aeruginosa PAO1 in medium containing aztreonam and low-Fe by CLSI broth microdilution method; type: functional
[20] = tested on: Pseudomonas aeruginosa; test: Ratio of MIC for Pseudomonas aeruginosa PAO1 harboring siderophore receptor piuA and fpvA double mutant to MIC for wild type Pseudomonas aeruginosa PAO1 in medium containing aztreonam and low-Fe by CLSI broth microdilution method; type: functional
[21] = tested on: Pseudomonas aeruginosa; test: Ratio of MIC for Pseudomonas aeruginosa PAO1 harboring siderophore receptor piuA and pirA double mutant to MIC for wild type Pseudomonas aeruginosa PAO1 in medium containing aztreonam and low-Fe by CLSI broth microdilution method; type: functional
[22] = tested on: Pseudomonas aeruginosa; test: Ratio of MIC for Pseudomonas aeruginosa PAO1 harboring siderophore receptor piuA, pfeA and pirA mutant to MIC for wild type Pseudomonas aeruginosa PAO1 in medium containing aztreonam and low-Fe by CLSI broth microdilution method; type: functional
[23] = tested on: Escherichia coli; test: Antibacterial activity against Escherichia coli DH5alpha by CLSI broth microdilution method; type: functional; conditions: DH5[alpha]
[24] = tested on: Escherichia coli; test: Antibacterial activity against Escherichia coli DH5alpha expressing beta-lactamase SHV-5 by CLSI broth microdilution method; type: functional; conditions: DH5[alpha]
[25] = tested on: Escherichia coli; test: Antibacterial activity against Escherichia coli DH5alpha expressing beta-lactamase SHV-12 by CLSI broth microdilution method; type: functional; conditions: DH5[alpha]
[26] = tested on: Escherichia coli; test: Antibacterial activity against Escherichia coli DH5alpha expressing beta-lactamase CTX-M-15 by CLSI broth microdilution method; type: functional; conditions: DH5[alpha]
[27] = tested on: Escherichia coli; test: Antibacterial activity against Escherichia coli DH5alpha expressing beta-lactamase NDM-1 by CLSI broth microdilution method; type: functional; conditions: DH5[alpha]
[28] = tested on: Escherichia coli; test: Antibacterial activity against Escherichia coli DH5alpha expressing beta-lactamase OXA-24/40 by CLSI broth microdilution method; type: functional; conditions: DH5[alpha]
[29] = tested on: Escherichia coli; test: Antibacterial activity against Escherichia coli DH5alpha expressing beta-lactamase KPC-3 by CLSI broth microdilution method; type: functional; conditions: DH5[alpha]
[30] = Displacement of fluorescent Bocillin FL from Pseudomonas aeruginosa PBP1b
[31] = Displacement of fluorescent Bocillin FL from Pseudomonas aeruginosa PBP2
[32] = tested on: Pseudomonas aeruginosa; test: Antibacterial activity against Pseudomonas aeruginosa PAO1 harboring siderophore receptor fpvA mutant in Mueller-Hinton broth medium by CLSI broth microdilution method; type: functional; procedure, shortened: as §1

In the case of `CC(C)(O/N=C(\C(=O)N[C@H]1CON(C2(C(=O)O)C[C@H](N3C(=O)c4cc(O)c(O)cc4C3=O)C(=O)O2)C1=O)c1csc(N)n1)C(=O)O` (some centres not stated), the MIC [1] is reported as 8 µg/mL (≈ 12.1 µM), the Ratio [2] is reported as 32 and the Ratio [3] is reported as 8. For the same molecule, the Ratio [4] was 1, the Ratio [5] was 32 and the MIC [6] was 0.25 µg/mL (≈ 0.377 µM). The MIC [7] was 0.25 µg/mL (≈ 0.377 µM), the Ratio [8] was 1 and the Ratio [9] was “>=8”. For the same molecule, the Ratio [10] was “>=4”, the Ratio [11] was “>=8” and the Ratio [12] was 64. For the same molecule, the Ratio [13] was 512, the Ratio [14] was 64 and the MIC [15] was 2 µg/mL (≈ 3.02 µM). The MIC [16] was 4 µg/mL (≈ 6.04 µM), the MIC [17] was 4 µg/mL (≈ 6.04 µM) and the MIC [18] was 4 µg/mL (≈ 6.04 µM). It also gave a Ratio [19] of 1, a Ratio [20] of 1 and a Ratio [21] of 1. The Ratio [22] was 1, the MIC [23] was 0.03 µg/mL (≈ 0.0453 µM) and the MIC [24] was 0.03 µg/mL (≈ 0.0453 µM). It also gave an MIC [25] of 0.015 µg/mL (≈ 0.0226 µM), an MIC [26] of 0.015 µg/mL (≈ 0.0226 µM) and an MIC [27] of 0.03 µg/mL (≈ 0.0453 µM). For the same molecule, the MIC [28] was 0.03 µg/mL (≈ 0.0453 µM), the MIC [29] was 0.03 µg/mL (≈ 0.0453 µM) and the IC50 [30] was 270 nM. The IC50 [31] was 3700 nM and the MIC [32] was 16 µg/mL (≈ 24.1 µM).
